In ChEMBL document CHEMBL1132940, “Pharmacophore/receptor models for GABA(A)/BzR subtypes (alpha1beta3gamma2, alpha5beta3gamma2, and alpha6beta3gamma2) via a comprehensive ligand-mapping approach” (J Med Chem, 2000):

Experiments:
[1] = target: T1, GABA-A receptor; alpha-1/beta-3/gamma-2 (Homo sapiens, UniProt P14867+P18507+P28472); experiment: Binding affinity for human recombinant gamma-aminobutyric-acid (GABA) A receptor alpha-1-beta-3-gamma-2; format: protein-complex assay
T1 sequence (P14867 whole entry): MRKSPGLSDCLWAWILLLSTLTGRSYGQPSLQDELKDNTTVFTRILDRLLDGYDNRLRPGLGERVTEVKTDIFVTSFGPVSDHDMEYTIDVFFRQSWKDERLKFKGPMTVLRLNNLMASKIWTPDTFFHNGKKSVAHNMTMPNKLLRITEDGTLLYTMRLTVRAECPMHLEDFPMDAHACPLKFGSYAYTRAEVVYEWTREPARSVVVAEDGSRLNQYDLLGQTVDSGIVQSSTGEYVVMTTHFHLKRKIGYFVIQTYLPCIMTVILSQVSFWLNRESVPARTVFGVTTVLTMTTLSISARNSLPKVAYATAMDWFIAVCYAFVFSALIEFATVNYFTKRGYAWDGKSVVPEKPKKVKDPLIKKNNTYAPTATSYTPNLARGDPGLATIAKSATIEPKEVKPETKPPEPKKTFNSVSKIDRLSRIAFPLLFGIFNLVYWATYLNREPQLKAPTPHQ
T1 sequence (P18507 whole entry): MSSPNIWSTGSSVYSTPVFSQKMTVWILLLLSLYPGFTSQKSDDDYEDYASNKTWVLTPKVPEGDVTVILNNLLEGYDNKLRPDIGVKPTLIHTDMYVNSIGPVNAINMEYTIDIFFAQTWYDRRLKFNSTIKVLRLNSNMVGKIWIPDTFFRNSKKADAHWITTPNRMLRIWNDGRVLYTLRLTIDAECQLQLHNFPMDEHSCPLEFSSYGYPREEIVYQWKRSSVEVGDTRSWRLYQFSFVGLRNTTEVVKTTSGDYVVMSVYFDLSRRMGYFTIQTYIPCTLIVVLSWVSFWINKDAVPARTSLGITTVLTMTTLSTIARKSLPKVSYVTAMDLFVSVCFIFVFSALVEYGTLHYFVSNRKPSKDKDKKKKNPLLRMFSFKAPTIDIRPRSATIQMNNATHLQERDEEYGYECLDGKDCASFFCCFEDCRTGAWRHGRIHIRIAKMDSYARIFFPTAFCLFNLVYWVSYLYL
T1 sequence (P28472 whole entry): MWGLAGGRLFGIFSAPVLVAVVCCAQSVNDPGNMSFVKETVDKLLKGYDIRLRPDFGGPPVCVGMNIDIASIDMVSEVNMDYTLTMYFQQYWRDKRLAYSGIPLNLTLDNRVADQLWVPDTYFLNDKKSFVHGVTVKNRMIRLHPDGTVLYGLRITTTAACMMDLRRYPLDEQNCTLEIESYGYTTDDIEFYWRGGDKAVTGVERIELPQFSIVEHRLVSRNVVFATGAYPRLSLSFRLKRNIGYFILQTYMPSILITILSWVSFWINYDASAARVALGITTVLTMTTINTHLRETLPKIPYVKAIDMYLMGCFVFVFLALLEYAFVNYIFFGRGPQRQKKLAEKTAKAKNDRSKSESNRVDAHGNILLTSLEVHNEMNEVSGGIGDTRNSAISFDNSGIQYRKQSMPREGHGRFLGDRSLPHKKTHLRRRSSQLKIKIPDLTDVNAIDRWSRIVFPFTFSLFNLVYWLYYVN

[2] = target: T2, GABA-A receptor; alpha-2/beta-3/gamma-2 (Homo sapiens, UniProt P18507+P28472+P47869); experiment: Binding affinity to human recombinant gamma-aminobutyric-acid (GABA) A receptor alpha-2-beta-3-gamma-2; format: protein-complex assay
T2 sequence (P18507 whole entry): T1 sequence (P18507 whole entry)
T2 sequence (P28472 whole entry): T1 sequence (P28472 whole entry)
T2 sequence (P47869 whole entry): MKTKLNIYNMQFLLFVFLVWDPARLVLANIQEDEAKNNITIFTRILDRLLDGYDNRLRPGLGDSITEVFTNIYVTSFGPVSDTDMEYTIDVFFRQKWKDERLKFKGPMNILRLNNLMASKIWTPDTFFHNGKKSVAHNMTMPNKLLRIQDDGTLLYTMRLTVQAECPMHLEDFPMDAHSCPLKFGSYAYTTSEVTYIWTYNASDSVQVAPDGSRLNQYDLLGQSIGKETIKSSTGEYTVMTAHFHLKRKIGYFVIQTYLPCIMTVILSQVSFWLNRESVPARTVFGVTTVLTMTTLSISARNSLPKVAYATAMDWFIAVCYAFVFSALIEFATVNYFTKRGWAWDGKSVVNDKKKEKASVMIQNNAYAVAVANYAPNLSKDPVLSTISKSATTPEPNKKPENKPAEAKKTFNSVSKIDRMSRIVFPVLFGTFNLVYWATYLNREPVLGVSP

[3] = target: T3, GABA-A receptor; alpha-5/beta-3/gamma-2 (Homo sapiens, UniProt P18507+P28472+P31644); experiment: Binding affinity for human recombinant gamma-aminobutyric-acid (GABA) A receptor alpha-5-beta-3-gamma-2; format: protein-complex assay
T3 sequence (P18507 whole entry): T1 sequence (P18507 whole entry)
T3 sequence (P28472 whole entry): T1 sequence (P28472 whole entry)
T3 sequence (P31644 whole entry): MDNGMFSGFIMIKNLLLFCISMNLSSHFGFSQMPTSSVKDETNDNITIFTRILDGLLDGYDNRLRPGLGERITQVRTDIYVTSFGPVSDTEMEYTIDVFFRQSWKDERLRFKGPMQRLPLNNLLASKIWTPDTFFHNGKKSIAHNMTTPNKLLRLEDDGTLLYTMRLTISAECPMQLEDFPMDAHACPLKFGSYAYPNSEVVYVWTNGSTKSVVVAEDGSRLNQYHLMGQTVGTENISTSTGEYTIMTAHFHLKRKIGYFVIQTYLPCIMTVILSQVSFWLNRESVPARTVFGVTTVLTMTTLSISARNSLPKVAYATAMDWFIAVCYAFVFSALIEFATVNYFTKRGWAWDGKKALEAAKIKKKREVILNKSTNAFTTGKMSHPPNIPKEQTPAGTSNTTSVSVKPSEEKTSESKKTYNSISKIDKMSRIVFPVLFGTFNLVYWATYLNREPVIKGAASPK

[4] = target: T4, GABA-A receptor; alpha-3/beta-3/gamma-2 (Homo sapiens, UniProt P18507+P28472+P34903); experiment: Binding affinity for human recombinant gamma-aminobutyric-acid (GABA) A receptor alpha-3-beta-3-gamma-2; format: protein-complex assay
T4 sequence (P18507 whole entry): T1 sequence (P18507 whole entry)
T4 sequence (P28472 whole entry): T1 sequence (P28472 whole entry)
T4 sequence (P34903 whole entry): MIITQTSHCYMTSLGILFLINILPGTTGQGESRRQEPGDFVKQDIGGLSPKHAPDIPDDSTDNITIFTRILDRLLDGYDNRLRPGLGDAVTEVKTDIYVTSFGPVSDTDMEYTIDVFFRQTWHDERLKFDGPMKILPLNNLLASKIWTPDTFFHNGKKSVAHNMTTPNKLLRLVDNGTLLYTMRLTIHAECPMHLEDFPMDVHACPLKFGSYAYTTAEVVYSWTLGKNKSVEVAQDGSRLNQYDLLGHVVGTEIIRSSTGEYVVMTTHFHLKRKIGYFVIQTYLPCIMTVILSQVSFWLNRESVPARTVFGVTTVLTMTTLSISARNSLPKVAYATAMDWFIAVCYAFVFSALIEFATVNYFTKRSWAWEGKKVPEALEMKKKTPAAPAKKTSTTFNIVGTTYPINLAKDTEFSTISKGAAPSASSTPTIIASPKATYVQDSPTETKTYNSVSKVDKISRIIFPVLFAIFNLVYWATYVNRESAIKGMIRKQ

[5] = target: GABA-A receptor; alpha-6/beta-3/gamma-2 (Homo sapiens, UniProt P18507+P28472+Q16445); experiment: Binding affinity for human recombinant gamma-aminobutyric-acid (GABA) A receptor alpha-6-beta-3-gamma-2; format: protein-complex assay
GABA-A receptor; alpha-6/beta-3/gamma-2, sequence (Q16445 whole entry, one chain of several): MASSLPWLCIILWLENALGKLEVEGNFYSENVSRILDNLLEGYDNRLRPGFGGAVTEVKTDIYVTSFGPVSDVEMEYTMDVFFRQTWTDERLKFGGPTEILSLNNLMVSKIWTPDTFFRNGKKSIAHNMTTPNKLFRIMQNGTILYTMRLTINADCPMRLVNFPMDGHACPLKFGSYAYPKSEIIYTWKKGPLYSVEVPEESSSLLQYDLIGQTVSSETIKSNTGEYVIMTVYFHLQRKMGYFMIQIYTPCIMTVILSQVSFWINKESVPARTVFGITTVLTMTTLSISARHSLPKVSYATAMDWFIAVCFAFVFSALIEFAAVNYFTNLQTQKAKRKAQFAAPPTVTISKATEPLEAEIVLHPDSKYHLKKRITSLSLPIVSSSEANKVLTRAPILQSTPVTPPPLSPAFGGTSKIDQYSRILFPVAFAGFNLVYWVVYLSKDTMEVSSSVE
Method in brief: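 Ltk⁻ cells expressing human α6β3γ2 were harvested by scraping into PBS, centrifuged at 3000g and resuspended in 10 mM KH₂PO₄/100 mM KCl (pH 7.4). Incubation was 1 h at 4 °C with filter harvest and scintillation counting.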

[6] = Selectivity ratio of alpha1 beta-3 gamma2 GABA A / BzR and alpha5 beta-3 gamma2 GABA A / BzR

Compound: COC(=O)c1cc2c(cn1)[nH]c1ccc(NCc3ccccc3)cc12
- Ki [1]: 5.42 nM
- Ki [2]: 30.2 nM
- Ki [3]: 475 nM
- Ki [4]: 48.9 nM
- Ki [5]: > 10000 nM

Compound: COc1ccc2c(c1)[nH]c1c2ncc2[nH]c3ccccc3c21
- Ki [1]: 3.4 nM
- Ki [2]: 11.7 nM
- Ki [3]: 225 nM
- Ki [4]: 11 nM
- Ki [5]: > 10000 nM

Compound: Clc1cc2c(cn1)[nH]c1ccccc12
- Ki [1]: 60.4 nM
- Ki [2]: 125 nM
- Ki [3]: 1000 nM
- Ki [4]: 126 nM
- Ki [5]: > 10000 nM

Compound: N#CSc1ccc2[nH]c3cnc(SC#N)cc3c2c1
- Ki [1]: 13.6 nM
- Ki [2]: 423 nM
- Ki [3]: 2910 nM
- Ki [5]: > 5000 nM

Compound: O=c1c2cnc3ccc(Cl)cc3c2[nH]n1-c1ccccc1
- Ki [1]: 0.23 nM
- Ki [2]: 0.17 nM
- Ki [3]: 0.44 nM
- Ki [4]: 0.12 nM
- Ki [5]: 17.3 nM

Compound: c1ccc2c(c1)[nH]c1cnc3c(nc4ccccn43)c12
- Ki [1]: 105 nM
- Ki [2]: 228 nM
- Ki [3]: > 3000 nM
- Ki [4]: 284 nM
- Ki [5]: > 10000 nM

Compound: Fc1ccc2c(c1)[nH]c1c3c4ccccc4nc-3c[nH]c12
- Ki [1]: 5.1 nM
- Ki [2]: 10.4 nM
- Ki [3]: 260 nM
- Ki [4]: 18.4 nM
- Ki [5]: > 10000 nM

Compound: c1ccc2c(c1)[nH]c1c2ncc2[nH]c3ccccc3c21
- Ki [1]: 1.1 nM
- Ki [2]: 1.2 nM
- Ki [3]: 40.3 nM
- Ki [4]: 1.1 nM
- Ki [5]: > 1000 nM

Compound: Clc1ccc2c(c1)[nH]c1c2ncc2[nH]c3ccccc3c21
- Ki [1]: 3.9 nM
- Ki [2]: 12.2 nM
- Ki [3]: 210 nM
- Ki [4]: 24.4 nM
- Ki [5]: > 10000 nM

Compound: COC(=O)c1cc2c3cc(NC4CCCCC4)ccc3nc-2c[nH]1
- Ki [1]: 2.39 nM
- Ki [2]: 17.4 nM
- Ki [3]: 316 nM
- Ki [4]: 14.4 nM
- Ki [5]: > 10000 nM

Compound: CCCCCCCCOc1ccc2c(c1)c1c(CC)c(C(=O)OCC)ncc1n2C
- Ki [1]: > 1000 nM
- Ki [2]: > 1000 nM
- Ki [3]: > 1000 nM
- Ki [4]: > 1000 nM
- Ki [5]: > 1000 nM

Compound: COCc1c(SC#N)[nH]cc2nc3ccc(OCc4ccccc4)cc3c1-2
- Ki [1]: 25 nM
- Ki [2]: 82.6 nM
- Ki [3]: 159 nM
- Ki [4]: 58.8 nM
- Ki [5]: > 10000 nM

Compound: Cc1nnc2n1-c1ccc(Cl)cc1C(c1ccccc1Cl)=NC2 [TRIAZOLAM]
- Ki [2]: 0.59 nM
- Ki [5]: > 10000 nM

Compound: O=C1CN=C(c2ccccc2[N+](=O)[O-])c2cc(Br)ccc2N1
- Ki [2]: 31 nM
- Ki [3]: 199 nM
- Ki [4]: 52 nM
- Ki [5]: > 3000 nM
- Ratio [6]: 0.08

Compound: C#Cc1ccc2ncc3c(=O)n(-c4ccccc4)[nH]c3c2c1
- Ki [1]: 0.08 nM
- Ki [2]: 0.06 nM
- Ki [3]: 0.08 nM
- Ki [4]: 0.02 nM
